{"data": "Published values collected from several papers", "target": "TRAF2 and NCK-interacting protein kinase (TNIK, Homo sapiens, UniProt Q9UKE5)", "note": "Compare with care: the assays were run in different laboratories."}
{"Compound": "Cn1c2c(c3ccc(Cl)c(Cl)c31)C(C#N)C1(CCN(C(=O)OC(C)(C)C)CC1)NC2=O (racemic)", "observed": "thermal stability", "technique": "DSF", "concentration": "10 µM", "endpoint": "ΔTm", "result": "-0.1 °C"}
{"Compound": "O=C(O)[C@H]1[C@H](Cn2nnc3ccccc3c2=O)CC[C@@H]1C(=O)c1ccc(OCCC2CCOCC2)cc1", "observed": "cell-free assay", "technique": "competition with immobilised ligand", "concentration": "1 µM", "endpoint": "remaining binding", "result": "84%"}
{"Compound": "O=C(Nc1cnn(-c2csc(C(=O)NC3COC3)c2)c1)Nc1c(F)cccc1Cl", "observed": "enzyme activity", "action": "inhibitor", "concentration": "5 µM", "endpoint": "remaining activity", "result": "84.3%"}
{"Compound": "COc1ccc2cc(OCC3(C(=O)O)CN(C(=O)c4ccc(F)cc4)C3)ccc2c1", "observed": "cell-free assay", "technique": "competition with immobilised ligand", "concentration": "1 µM", "endpoint": "remaining binding", "result": "61%"}
{"Compound": "Cn1c2c(c3ccc(Cl)c(Cl)c31)C(C#N)C1(CCOCC1)NC2=O (centres unmarked)", "observed": "thermal stability", "technique": "DSF", "concentration": "10 µM", "endpoint": "ΔTm", "result": "-0.1 °C"}
{"Compound": "Cc1ccc(C(=O)Nc2ccc(CN3CCN(C)CC3)c(C(F)(F)F)c2)cc1C#Cc1cnc2cccnn12", "observed": "enzyme activity", "action": "inhibitor", "concentration": "23.5 nM", "endpoint": "remaining activity", "result": "34%"}
{"Compound": "COc1cccc2c(NCc3ccccc3)nc(-n3c(N)nc4ccccc43)nc12", "observed": "target engagement in cells", "action": "inhibitor", "technique": "chemoproteomics", "concentration": "20 mM", "endpoint": "inhibition", "result": "3.5%"}
{"Compound": "CN1CC(Oc2cnc(C#N)cc2-c2ccn3nc(NC(=O)C4CC4)cc3c2)C1", "observed": "enzyme activity", "action": "inhibitor", "concentration": "1 µM", "endpoint": "inhibition", "result": "29%"}
{"Compound": "CN1CCC2(CC1)NC(=O)c1c(c3ccc(Cl)c(Cl)c3n1C)C2C#N (racemic)", "observed": "thermal stability", "technique": "DSF", "concentration": "10 µM", "endpoint": "ΔTm", "result": "0 °C"}
{"Compound": "C[C@@H]1CN(c2cc(-c3nn(C)c4ccc(OC5(C)CC5)cc34)ncn2)C[C@H](C)O1", "observed": "cell-free assay", "technique": "competition with immobilised ligand", "concentration": "1 µM", "endpoint": "remaining binding", "result": "80%"}
{"Compound": "CS(=O)(=O)Nc1cccc(-c2csc(NC(=O)CSc3nc4nccnc4c(=O)n3CCc3ccccc3)n2)c1", "observed": "enzyme activity", "action": "inhibitor", "concentration": "10 µM", "endpoint": "inhibition", "result": "-2%"}
{"Compound": "N#CC1c2c([nH]c3c(Cl)c(Cl)ccc23)C(=O)NC12CCCCC2 (racemic)", "observed": "thermal stability", "technique": "DSF", "concentration": "10 µM", "endpoint": "ΔTm", "result": "0 °C"}
{"Compound": "Cn1cnc(Br)c1C1=CN(c2ncnc3[nH]cnc23)CCS1", "observed": "enzyme activity", "action": "inhibitor", "technique": "radiometric", "concentration": "50 nM", "endpoint": "inhibition", "result": "21.5%"}
{"Compound": "CCC1(CC)NC(=O)c2c(c3ccc(Cl)c(Cl)c3n2C)C1C#N (centres unmarked)", "observed": "thermal stability", "technique": "DSF", "concentration": "10 µM", "endpoint": "ΔTm", "result": "0.3 °C"}
{"Compound": "CO[C@@H](C)c1c(Nc2ccc([C@@H](N(C)C(=O)C3CCS(=O)(=O)CC3)C(F)(F)F)cc2)cnc2cc(Cl)nn12", "observed": "cell-free assay", "technique": "competition with immobilised ligand", "concentration": "1 µM", "endpoint": "remaining binding", "result": "100%"}
{"Compound": "CNC(=O)c1cc2c(Oc3ccc(NC(=O)C4(C(=O)Nc5ccc(F)cc5)CC4)cc3)ccnc2cc1OC", "observed": "enzyme activity", "action": "inhibitor", "technique": "radiometric", "concentration": "1 µM", "endpoint": "inhibition", "result": "73%"}
{"Compound": "CS(=O)(=O)c1cc(C2(NC(=O)c3cncc4c3cnn4-c3ccc(F)cc3)CC2)ccn1", "observed": "cell-free assay", "technique": "competition with immobilised ligand", "concentration": "1 µM", "endpoint": "remaining binding", "result": "95%"}
{"Compound": "COc1cc(Cl)c(C(=O)N[C@@H](CN[C@H]2CC[C@@H](N)CC2)Cc2ccc(C#N)cc2)cc1-c1ccc(CN[C@H](C)c2ccc(C)cc2)o1", "observed": "enzyme activity", "action": "inhibitor", "concentration": "1 µM", "endpoint": "remaining activity", "result": "100%"}
{"Compound": "Cn1c2c(c3ccc(Cl)c(Cl)c31)C(C#N)C1(CCNCC1)NC2=O (racemic)", "observed": "thermal stability", "technique": "DSF", "concentration": "10 µM", "endpoint": "ΔTm", "result": "-0.1 °C"}
{"Compound": "Cn1cc(Cl)c2c(Oc3c(F)cc(Nc4cc(Cl)nc(N)n4)cc3F)ccnc21", "observed": "cell-free assay", "technique": "competition with immobilised ligand", "concentration": "0.1 µM", "endpoint": "remaining binding", "result": "96%"}
